The text below walks through data of ChEMBL document CHEMBL5335820, “Novel quinolinepiperazinyl-aryltetrazoles targeting the blood stage of Plasmodium falciparum” (RSC Med Chem, 2024).

The term inhibition denotes the relative decrease from the control value, in per cent. In general, IC50 refers to the concentration that gives 50% inhibition. Usually CC50 stands for the concentration at which the toxic effect on the cells reaches its halfway point.

In data set [1] the test system is Plasmodium falciparum. Nature of the data set: Antiplasmodial activity against chloroquine resistant Plasmodium falciparum INDO infected in human erythrocytes assessed as inhibition of parasite growth at 100 uM incubated for 72 hrs by SYBR green I staining based fluorescence plate reader analysis relative to control. In kind it is functional. Conditions: Erythrocyte. The method, boiled down:
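Single-concentration screen at 100 μM against PfINDO, triplicate wells, 72 h. Final DMSO was 0.4%. Growth was read by SYBR Green I lysis (excitation 485, emission 530 nm) and expressed relative to untreated culture, taken as 100% growth.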

Data set [2] deals with Plasmodium falciparum. In words: Antimalarial activity against chloroquine resistant trophozoites-stage Plasmodium falciparum INDO infected in human erythrocytes assessed as inhibition of parasite growth incubated for 12 hrs. In kind it is functional, organism-based. The following applies: Erythrocyte. The method in brief: (§1)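 PfINDO cultures were staged at 0–6 h (rings), 18–22 h (trophozoites), 30–34 h (early schizonts) and 40–44 h (late schizonts) post-invasion. Each was exposed to varying concentrations for 12 h, washed free of compound by centrifugation, and grown 48 h in drug-free medium. IC50 came from growth curves, with untreated culture as 100% and chloroquine-treated culture as 0% growth.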

Data set [3] can be described thus: Cytotoxicity against human Huh-7 cells assessed as reduction in cell viability incubated for 24 hrs by MTT assay. In kind it is toxicity, cell-based. Background: Tetrazolium assays rely on reduction of a dye to a coloured formazan, in cell work by metabolically active cells.
Data set [4] is described as follows: Cytotoxicity against human HEK293 cells assessed as reduction in cell viability incubated for 24 hrs by MTT assay. In kind it is toxicity, cell-based.
In data set [5] the test system is Plasmodium falciparum. In words: Antimalarial activity against chloroquine resistant early schizont Plasmodium falciparum INDO infected in human erythrocytes assessed as inhibition of parasite growth incubated for 12 hrs. In kind it is functional, organism-based. The following applies: Erythrocyte. The method in brief: as §1
Data set [6] relates to Plasmodium falciparum. In words: Antiplasmodial activity against chloroquine resistant Plasmodium falciparum INDO infected in human erythrocytes assessed as inhibition of parasite growth incubated for 72 hrs by SYBR green I staining based fluorescence plate reader analysis. The format is functional, organism-based. Conditions: Erythrocyte. The method, boiled down: (§2)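 Pf3D7 or PfINDO was cultured in O+ human erythrocytes at 37 °C under 5% O2/5% CO2/90% N2 and ring-synchronised with 5% sorbitol. Cultures were exposed to 0–100 μM in triplicate for 72 h, with final DMSO 0.4%. After SYBR Green I lysis buffer (1 h, dark, 37 °C), fluorescence was read at 485/530 nm. Chloroquine-well counts were subtracted as background, and IC50 was obtained by non-linear regression.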

For data set [7], the system named is Plasmodium falciparum. In words: Antiplasmodial activity against chloroquine sensitive Plasmodium falciparum 3D7 infected in human erythrocytes assessed as inhibition of parasite growth incubated for 72 hrs by SYBR green I staining based fluorescence plate reader analysis. The format is functional, organism-based. The following applies: 3D7, Erythrocyte. The method, boiled down:
as §2

Data set [8] in a line: Resistance index, ratio of IC50 of chloroquine resistant Plasmodium falciparum INDO to chloroquine sensitive Plasmodium falciparum 3D7. The format is functional. The method in brief: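 Resistance index = IC50 against PfINDO / IC50 against Pf3D7. Both IC50s came from 72 h SYBR Green I assays.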
Data set [9] has as its system Plasmodium falciparum. Nature of the data set: Antiplasmodial activity against chloroquine resistant ring-stage Plasmodium falciparum INDO infected in human erythrocytes assessed as inhibition of parasite growth incubated for 12 hrs. In kind it is functional, organism-based. Conditions: Erythrocyte. The method in brief:
as §1

Data set [10] in a line: Selectivity index, ratio of CC50 for human HEK293 cells to IC50 of chloroquine resistant Plasmodium falciparum INDO infected in human erythrocytes. Conditions: read-out: Ratio CC50/IC50. In kind it is toxicity, cell-based. The method in brief: (§3)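 Selectivity index = CC50 / PfINDO IC50. CC50 came from MTT assays: 10^4 HEK293 or HUH7 cells per well, seeded overnight and exposed to 0–100 μM for 24 h, then MTT for 4 h at 37 °C with formazan dissolved in DMSO and read at A570. Controls were 0.8% DMSO (full growth) and 10% DMSO (zero growth).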

Data set [11] relates to Plasmodium falciparum. Nature of the data set: Antiplasmodial activity against chloroquine sensitive Plasmodium falciparum 3D7 infected in human erythrocytes assessed as inhibition of parasite growth at 100 uM incubated for 72 hrs by SYBR green I staining based fluorescence plate reader analysis relative to control. In kind it is functional. The following applies: 3D7, Erythrocyte. The method, boiled down: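 Pf3D7 grown in O+ human erythrocytes at 4% haematocrit, Albumax (0.05%)-RPMI, 37 °C, 5% O2/5% CO2/90% N2, sorbitol-synchronised at ring stage. Single-point screen at 100 μM, final DMSO 0.4%, triplicate wells, 72 h. Read-out by SYBR Green I lysis buffer (Tris pH 7.5, EDTA, saponin, Triton X-100), 1 h dark at 37 °C, ex 485/em 530 nm. Growth expressed relative to untreated culture.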

The nature of data set [12]: Selectivity index, ratio of CC50 for human Huh-7 cells to IC50 for antiplasmodial activity against chloroquine resistant Plasmodium falciparum INDO infected in human erythrocytes. The format is toxicity, cell-based. Conditions: read-out: Ratio CC50/IC50. The method, boiled down:
as §3

Data set [13] relates to Plasmodium falciparum. Nature of the data set: Antimalarial activity against chloroquine resistant late schizont Plasmodium falciparum INDO infected in human erythrocytes assessed as inhibition of parasite growth incubated for 12 hrs. The following applies: Erythrocyte. In kind it is functional, organism-based. The method, boiled down: as §1
The test system of another data set is Plasmodium berghei. Nature of the data set: Antimalarial activity against Plasmodium berghei ANKA infected in mouse model of malaria assessed as reduction in parasite infection by measuring median survival at 100 mg/kg, po. In kind it is functional.

On to `Clc1ccc(-c2nnn(CCCN3CCN(c4ccnc5cc(Cl)ccc45)CC3)n2)cc1`, for which the inhibition at 100 µM with Plasmodium falciparum [1] and in the data set with Plasmodium falciparum [11] was above 50% in each case. The IC50 was 12.2 µM in the data set with Plasmodium falciparum [2]; 3.93 µM with Plasmodium falciparum [5]; 2.87 µM in the data set on Plasmodium falciparum [6]; 1.11 µM in the data set with Plasmodium falciparum [7]; 4.07 µM with Plasmodium falciparum [9]; 7.64 µM in the data set on Plasmodium falciparum [13]. The CC50 at 24 h in data set [3] and in data set [4] was above 400 µM each time. Also, the Ratio IC50 in [8] is 2.58. For the same compound, the selectivity ratio is 139 in data set [10] and above 139 in data set [12].

With `Fc1ccc(-c2nnn(CCCN3CCN(c4ccnc5cc(Cl)ccc45)CC3)n2)cc1`, the inhibition at 100 µM in the data set with Plasmodium falciparum [1] and with Plasmodium falciparum [11] was above 50% each time. In addition, the IC50 in the data set on Plasmodium falciparum [2] stood at 2.8 µM; with Plasmodium falciparum [5], 1.68 µM; with Plasmodium falciparum [6] it was 4.04 µM; in the data set with Plasmodium falciparum [7], 2.07 µM; with Plasmodium falciparum [9], 1.72 µM; in the data set on Plasmodium falciparum [13] it was 1.85 µM. Moreover, the CC50 at 24 h in data set [3] and in [4] was above 400 µM throughout. Besides, the Ratio IC50 in data set [8] came out at 1.96. The values for the selectivity ratio in data set [10] and in [12] were 99 and above 99, respectively.

In the case of `CCN(CC)CCCC(C)Nc1ccnc2cc(Cl)ccc12` (stereo not given) [CHLOROQUINE], the Survival in the data set with Plasmodium berghei was found to be 28 days.

As for `O=C(Cn1nnc(-c2cccc(Cl)c2)n1)N1CCN(c2ccnc3cc(Cl)ccc23)CC1`, the inhibition at 100 µM in the data set on Plasmodium falciparum [1] and in the data set with Plasmodium falciparum [11] was above 50% each time. Moreover, the IC50 is 5.39 µM in the data set on Plasmodium falciparum [2]; 15.9 µM with Plasmodium falciparum [5]; 5.91 µM with Plasmodium falciparum [6]; 12.6 µM with Plasmodium falciparum [7]; 19.6 µM with Plasmodium falciparum [9]; 24.8 µM with Plasmodium falciparum [13]. The CC50 at 24 h in data set [3] and in data set [4] was above 400 µM each time. For the same compound, the Ratio IC50 in data set [8] is 0.47. Further, the selectivity ratio in data set [10] was 67.7; in [12], above 67.7.
